Activity calls are given as the source filed them. The rule behind the calls is not given here.
Tests used:
[1] = DPPH radical scavenging activity relative to Trolox; format: functional; parameters: concentration or dose not given beside the values
Outline: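 Compounds were made up as DMSO stocks and diluted in isopropanol to a final 10 μM. Each was mixed with DPPH in isopropanol at 10 μM or 30 μM DPPH, and absorbance was read at 515 nm. Scavenging was calculated as [1 − OD515(compound)/OD515(control)] × 100, then expressed as a percentage of Trolox activity. One experiment was run in triplicate.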

[2] = tested on: UACC-257; experiment: Growth inhibition of human UACC257 cells; format: functional
[3] = Inhibition of 1,10-phenanthroline-induced HIF1 activation in T47D cells by TK-luciferase assay; format: cell-based; conditions: Homo sapiens
Outline: (§1)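 HIF-1 reporter (pHRE-TK-Luc) assays in transfected PC-3 or T47D cells; HIF-1 induced by hypoxia or by the hypoxia mimetic 1,10-phenanthroline (10 μM); compounds at half-log concentrations; luciferase activity measured; IC50 from experiments in triplicate.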

[4] = tested on: A549; experiment: Growth inhibition of human A549 cells; format: functional
[5] = tested on: COLO 205; experiment: Growth inhibition of human COLO205 cells; format: functional
[6] = tested on: A498; experiment: Growth inhibition of human A498 cells; format: functional
[7] = tested on: HOP-92; experiment: Growth inhibition of human HOP92 cells; format: functional
[8] = tested on: PC-3; experiment: Growth inhibition of human PC3 cells; format: functional
[9] = tested on: SK-MEL-28; experiment: Growth inhibition of human SK-MEL28 cells; format: functional
[10] = Inhibition of 1,10-phenanthroline-induced HIF1 activation in PC3 cells by TK-luciferase assay; format: cell-based; conditions: Homo sapiens, PC-3; outline: as §1
[11] = Growth inhibition of human OVACAR3 cells; format: functional
[12] = tested on: CCRF-CEM; experiment: Growth inhibition of human CCRF-CEM cells; format: functional
[13] = tested on: SR; experiment: Growth inhibition of human SR cells; format: functional
[14] = tested on: SK-MEL-2; experiment: Growth inhibition of human SK-MEL2 cells; format: functional
[15] = tested on: SK-OV-3; experiment: Growth inhibition of human SK-OV3 cells; format: functional
[16] = tested on: SW-620; experiment: Growth inhibition of human SW620 cells; format: functional
[17] = tested on: DU-145; experiment: Growth inhibition of human DU145 cells; format: functional
[18] = tested on: ACHN; experiment: Growth inhibition of human ACHN cells; format: functional
[19] = tested on: Malme-3M; experiment: Growth inhibition of human MALME-3M cells; format: functional
[20] = tested on: SF-268; experiment: Growth inhibition of human SF268 cells; format: functional
[21] = tested on: OVCAR-4; experiment: Growth inhibition of human OVACAR4 cells; format: functional
[22] = tested on: HCT-15; experiment: Growth inhibition of human HCT15 cells; format: functional
[23] = tested on: SK-MEL-5; experiment: Growth inhibition of human SK-MEL5 cells; format: functional
[24] = tested on: EKVX; experiment: Growth inhibition of human EKVX cells; format: functional
[25] = tested on: SF-539; experiment: Growth inhibition of human SF539 cells; format: functional
[26] = tested on: SF-295; experiment: Growth inhibition of human SF295 cells; format: functional
[27] = tested on: T47D; experiment: Inhibition of 1,10-phenanthroline-induced VEGF protein secretion in human T47D cells at 10 uM after 16 hrs by ELISA; format: functional, cell-based
Outline: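 T47D cells stimulated with 1,10-phenanthroline, compound at 10 μM; secreted VEGF in conditioned media by ELISA, normalized to cell-lysate protein.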

[28] = tested on: 786-0; experiment: Growth inhibition of human 786-0 cells; format: functional
[29] = tested on: M14; experiment: Growth inhibition of human M14 cells; format: functional
[30] = tested on: NCI-H522; experiment: Growth inhibition of human NCI-H522 cells; format: functional
[31] = tested on: HCT-116; experiment: Growth inhibition of human HCT116 cells; format: functional
[32] = tested on: OVCAR-8; experiment: Growth inhibition of human OVACAR8 cells; format: functional
[33] = tested on: T47D; experiment: Growth inhibition of human T47D cells; format: functional
[34] = tested on: NCI-H460; experiment: Growth inhibition of human NCI-H460 cells; format: functional
[35] = tested on: KM12; experiment: Growth inhibition of human KM12 cells; format: functional
[36] = tested on: MCF7; experiment: Growth inhibition of human MCF7 cells; format: functional
[37] = tested on: UACC-62; experiment: Growth inhibition of human UACC62 cells; format: functional
[38] = tested on: NCI/ADR-RES; experiment: Growth inhibition of human NCI/ADR-RES cells; format: functional
[39] = tested on: HT-29; experiment: Growth inhibition of human HT29 cells; format: functional
[40] = tested on: IGROV-1; experiment: Growth inhibition of human IGROV1 cells; format: functional
[41] = read-out: Log LC50 (the source's name) (converted)

CCCc1cc(=O)c2c(OC)c3c(OC)cc(O)c(Oc4c(O)cc(OC)c5c(OC)c6c(=O)cc(CCC)oc6cc45)c3cc2o1
Activity [1]: 40% | GI50 [2]: 3.8 µM | LC50 [2]: 40.7 µM | TGI ([2]; read-out: Log TGI (converted)): 13.8 µM | IC50 [3]: 0.8 µM | GI50 [4]: 11.2 µM | CC50 [4, 41]: 72.4 µM | TGI ([4]; read-out: Log TGI (converted)): 28.8 µM | GI50 [5]: 10 µM | CC50 [5, 41]: 57.5 µM | TGI ([5]; read-out: Log TGI (converted)): 24 µM | GI50 [6]: 18.2 µM | LC50 [6]: 60.3 µM | TGI ([6]; read-out: Log TGI (converted)): 33.1 µM | GI50 [7]: 2.14 µM | CC50 [7, 41]: 50.1 µM | TGI ([7]; read-out: Log TGI (converted)): 13.8 µM | GI50 [8]: 6.31 µM | LC50 [8]: 46.8 µM | TGI ([8]; read-out: Log TGI (converted)): 20 µM | GI50 [9]: 11.5 µM | CC50 [9, 41]: 53.7 µM | TGI ([9]; read-out: Log TGI (converted)): 24.5 µM | IC50 [10]: 3.9 µM | GI50 [11]: 2.19 µM | CC50 [11, 41]: 57.5 µM | TGI ([11]; read-out: Log TGI (converted)): 8.71 µM | GI50 [12]: 2.34 µM | LC50 [12]: > 100 µM | TGI ([12]; read-out: Log TGI (converted)): 14.1 µM | GI50 [13]: 2.88 µM | CC50 [13, 41]: 77.6 µM | TGI ([13]; read-out: Log TGI (converted)): 7.08 µM | GI50 [14]: 10.7 µM | LC50 [14]: 61.7 µM | TGI ([14]; read-out: Log TGI (converted)): 25.7 µM | GI50 [15]: 15.1 µM | LC50 [15]: 53.7 µM | TGI ([15]; read-out: Log TGI (converted)): 28.2 µM | GI50 [16]: 11.5 µM | CC50 [16, 41]: 61.7 µM | TGI ([16]; read-out: Log TGI (converted)): 26.3 µM | GI50 [17]: 6.03 µM | CC50 [17, 41]: 43.7 µM | TGI ([17]; read-out: Log TGI (converted)): 18.6 µM | GI50 [18]: 7.08 µM | CC50 [18, 41]: 45.7 µM | TGI ([18]; read-out: Log TGI (converted)): 20 µM | GI50 [19]: 7.41 µM | CC50 [19, 41]: 49 µM | TGI ([19]; read-out: Log TGI (converted)): 20.4 µM | GI50 [20]: 12.6 µM | LC50 [20]: 66.1 µM | TGI ([20]; read-out: Log TGI (converted)): 28.8 µM | GI50 [21]: 2.57 µM | LC50 [21]: 37.2 µM | TGI ([21]; read-out: Log TGI (converted)): 8.51 µM | GI50 [22]: 7.41 µM | CC50 [22, 41]: 47.9 µM | TGI ([22]; read-out: Log TGI (converted)): 20.4 µM | GI50 [23]: 2.09 µM | LC50 [23]: 7.08 µM | TGI ([23]; read-out: Log TGI (converted)): 3.8 µM | GI50 [24]: 4.37 µM | CC50 [24, 41]: 44.7 µM | TGI ([24]; read-out: Log TGI (converted)): 16.6 µM | GI50 [25]: 11.2 µM | LC50 [25]: 50.1 µM | TGI ([25]; read-out: Log TGI (converted)): 23.4 µM | GI50 [26]: 5.13 µM | LC50 [26]: 50.1 µM | TGI ([26]; read-out: Log TGI (converted)): 18.6 µM | Activity [27]: inactive | GI50 [28]: 9.33 µM | LC50 [28]: 49 µM | TGI ([28]; read-out: Log TGI (converted)): 21.9 µM | GI50 [29]: 3.02 µM | LC50 (50% lethal concentration) [29]: 34.7 µM | TGI ([29]; read-out: Log TGI (converted)): 11.5 µM | GI50 [30]: 6.61 µM | CC50 [30, 41]: 60.3 µM | TGI ([30]; read-out: Log TGI (converted)): 21.9 µM | GI50 [31]: 3.39 µM | CC50 [31, 41]: 34.7 µM | TGI ([31]; read-out: Log TGI (converted)): 11.5 µM | GI50 [32]: 4.68 µM | LC50 [32]: 100 µM | TGI ([32]; read-out: Log TGI (converted)): 53.7 µM | GI50 [33]: 3.63 µM | LC50 [33]: 91.2 µM | TGI ([33]; read-out: Log TGI (converted)): 12.9 µM | GI50 [34]: 10.7 µM | CC50 [34, 41]: 89.1 µM | TGI ([34]; read-out: Log TGI (converted)): 30.9 µM | GI50 [35]: 13.8 µM | CC50 [35, 41]: 69.2 µM | TGI ([35]; read-out: Log TGI (converted)): 30.9 µM | GI50 [36]: 3.31 µM | LC50 [36]: 100 µM | TGI ([36]; read-out: Log TGI (converted)): 10 µM | GI50 [37]: 4.9 µM | LC50 (lethal concentration, 50% cell kill) [37]: 41.7 µM | TGI ([37]; read-out: Log TGI (converted)): 17 µM | GI50 [38]: 6.76 µM | LC50 (concentration killing 50% of cells) [38]: 100 µM | TGI ([38]; read-out: Log TGI (converted)): 67.6 µM | GI50 [39]: 13.2 µM | CC50 [39, 41]: 79.4 µM | TGI ([39]; read-out: Log TGI (converted)): 32.4 µM | GI50 [40]: 10.2 µM | CC50 [40, 41]: 57.5 µM | TGI ([40]; read-out: Log TGI (converted)): 24 µM
